Tests used:
Staphylococcus aureus [1] = assay: Bactericidal activity against daptomycin-nonsusceptible Staphylococcus aureus assessed as antibiotic concentration that reduced the number of viable cells by =>99.9% by colony count method in presence of 50 mg/L calcium; assay type: functional
Method in brief: (§1)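 MBC per CLSI following microdilution in cation-adjusted Mueller-Hinton broth with calcium added to 50 mg/liter final. Defined as the concentration giving ≥99.9% reduction in viable cells, judged from colony counts of the growth control well against Pearson rejection-value tables.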

Staphylococcus aureus [2] = assay: Antimicrobial activity against vancomycin resistant Staphylococcus aureus VRS-2 expressing SCCmec type 2 element by microdilution method in presence of 50 mg/L calcium
Staphylococcus aureus [3] = assay: Antimicrobial activity against vancomycin intermediate Staphylococcus aureus NRS-403 expressing SCCmec type 2 element by microdilution method in presence of 50 mg/L calcium; assay type: functional
Method in brief: (§2)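 Daptomycin MIC by CLSI broth microdilution in cation-adjusted Mueller-Hinton broth, supplemented with calcium to a final 50 mg/liter. Read visually as the lowest concentration with no visible growth. ATCC 29213 and E. faecalis ATCC 29212 served as controls. CA-MRSA and DNSSA isolates came from patients at the study hospital; VISA isolates came from NARSA.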

Staphylococcus aureus [4] = assay: Antimicrobial activity against vancomycin-intermediate Staphylococcus aureus by microdilution method in presence of 50 mg/L calcium; assay type: functional
Method in brief: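 Daptomycin MIC by CLSI broth microdilution in cation-adjusted Mueller-Hinton broth supplemented with calcium to a final 50 mg/liter. The endpoint is the lowest concentration with no visible growth, read visually. S. aureus ATCC 29213 and E. faecalis ATCC 29212 were used as control strains.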

Staphylococcus aureus [5] = assay: Antimicrobial activity against vancomycin intermediate Staphylococcus aureus NRS-24 expressing SCCmec type 2 element by microdilution method in presence of 50 mg/L calcium; assay type: functional; method in brief: as §2
Staphylococcus aureus [6] = assay: Antimicrobial activity against vancomycin intermediate Staphylococcus aureus NRS-118 expressing SCCmec type 1 element by microdilution method in presence of 50 mg/L calcium; assay type: functional; method in brief: as §2
Staphylococcus aureus [7] = assay: Antimicrobial activity against vancomycin intermediate Staphylococcus aureus NRS-23 expressing SCCmec type 2 element by microdilution method in presence of 50 mg/L calcium; assay type: functional; method in brief: as §2
Staphylococcus aureus [8] = assay: Antimicrobial activity against daptomycin-nonsusceptible Staphylococcus aureus by microdilution method in presence of 50 mg/L calcium; assay type: functional; method in brief: as §2
Staphylococcus aureus [9] = assay: Antimicrobial activity against vancomycin intermediate Staphylococcus aureus NRS-19 expressing SCCmec type 2 element by microdilution method in presence of 50 mg/L calcium; assay type: functional; method in brief: as §2
Staphylococcus aureus [10] = assay: Antimicrobial activity against vancomycin resistant Staphylococcus aureus VRS-3 expressing SCCmec type 4 element by microdilution method in presence of 50 mg/L calcium
Staphylococcus aureus [11] = assay: Antimicrobial activity against vancomycin intermediate Staphylococcus aureus NRS-76 expressing SCCmec type 2 element by microdilution method in presence of 50 mg/L calcium; assay type: functional
Method in brief: (§3)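 Broth microdilution per CLSI in cation-adjusted Mueller-Hinton broth supplemented with calcium to 50 mg/liter final. Antibiotic powders were reconstituted per CLSI. The MIC was read visually as the lowest drug concentration with no visible growth. S. aureus ATCC 29213 and E. faecalis ATCC 29212 served as control strains.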

Staphylococcus aureus [12] = assay: Antimicrobial activity against vancomycin intermediate Staphylococcus aureus NRS-17 expressing SCCmec type 2 element by microdilution method in presence of 50 mg/L calcium; assay type: functional; method in brief: as §2
Staphylococcus aureus [13] = assay: Antimicrobial activity against vancomycin resistant Staphylococcus aureus VRS-1 expressing SCCmec type 2 element by microdilution method in presence of 50 mg/L calcium; assay type: functional; method in brief: as §3
Staphylococcus aureus [14] = assay: Antimicrobial activity against daptomycin-nonsusceptible Staphylococcus aureus assessed as susceptible isolates by microdilution method in presence of 50 mg/L calcium; assay type: functional
Method in brief: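 Broth microdilution MIC per CLSI in cation-adjusted Mueller-Hinton broth, with calcium added to a final 50 mg/liter for daptomycin testing. MIC is the lowest drug concentration with no visible growth, read by eye. Percent susceptible was assigned from CLSI breakpoints. S. aureus ATCC 29213 and E. faecalis ATCC 29212 served as control strains.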

Staphylococcus aureus [15] = assay: Bactericidal activity against vancomycin-resistant Staphylococcus aureus assessed as antibiotic concentration that reduced the number of viable cells by =>99.9% by colony count method in presence of 50 mg/L calcium; assay type: functional; method in brief: as §1
Staphylococcus aureus [16] = assay: Antimicrobial activity against vancomycin intermediate Staphylococcus aureus NRS-51 expressing SCCmec type 2 element by microdilution method in presence of 50 mg/L calcium; assay type: functional; method in brief: as §2
Staphylococcus aureus [17] = assay: Bactericidal activity against community-acquired methicillin-resistant Staphylococcus aureus assessed as antibiotic concentration that reduced the number of viable cells by =>99.9% by colony count method in presence of 50 mg/L calcium; assay type: functional; method in brief: as §1
Staphylococcus aureus [18] = assay: Antimicrobial activity against vancomycin resistant Staphylococcus aureus VRS-5 expressing SCCmec type 2 element by microdilution method in presence of 50 mg/L calcium
Staphylococcus aureus [19] = assay: Antimicrobial activity against vancomycin intermediate Staphylococcus aureus NRS-3 expressing SCCmec type 2 element by microdilution method in presence of 50 mg/L calcium; assay type: functional; method in brief: as §2
Staphylococcus aureus [20] = assay: Antimicrobial activity against vancomycin resistant Staphylococcus aureus VRS-10 expressing SCCmec type 2 element by microdilution method in presence of 50 mg/L calcium
Staphylococcus aureus [21] = assay: Antimicrobial activity against vancomycin intermediate Staphylococcus aureus NRS-22 expressing SCCmec type 2 element by microdilution method in presence of 50 mg/L calcium; assay type: functional; method in brief: as §2
Staphylococcus aureus [22] = assay: Antimicrobial activity against community-acquired methicillin-resistant Staphylococcus aureus assessed as susceptible isolates by microdilution method in presence of 50 mg/L calcium; assay type: functional
Method in brief: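 Daptomycin MICs by CLSI broth microdilution in cation-adjusted Mueller-Hinton broth with calcium added to a final 50 mg/liter, read visually. Percentage susceptible among 92 CA-MRSA isolates assigned by CLSI breakpoints.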

Staphylococcus aureus [23] = assay: Antimicrobial activity against vancomycin intermediate Staphylococcus aureus NRS-74 expressing SCCmec type 2 element by microdilution method in presence of 50 mg/L calcium; assay type: functional; method in brief: as §3
Staphylococcus aureus [24] = assay: Antimicrobial activity against vancomycin intermediate Staphylococcus aureus NRS-4 expressing SCCmec type 2 element by microdilution method in presence of 50 mg/L calcium; assay type: functional; method in brief: as §2
Staphylococcus aureus [25] = assay: Antimicrobial activity against community-acquired methicillin-resistant Staphylococcus aureus by microdilution method in presence of 50 mg/L calcium; assay type: functional; method in brief: as §2
Staphylococcus aureus [26] = assay: Antimicrobial activity against vancomycin intermediate Staphylococcus aureus NRS-18 expressing SCCmec type 2 element by microdilution method in presence of 50 mg/L calcium; assay type: functional; method in brief: as §2
Staphylococcus aureus [27] = assay: Antimicrobial activity against vancomycin resistant Staphylococcus aureus VRS-4 expressing SCCmec type 4 element by microdilution method in presence of 50 mg/L calcium
Staphylococcus aureus [28] = assay: Antimicrobial activity against vancomycin-resistant Staphylococcus aureus assessed as susceptible isolates by microdilution method in presence of 50 mg/L calcium; assay type: functional; method in brief: as §3
Staphylococcus aureus [29] = assay: Antimicrobial activity against vancomycin intermediate Staphylococcus aureus NRS-26 expressing SCCmec type 2 element by microdilution method in presence of 50 mg/L calcium; assay type: functional; method in brief: as §2
Staphylococcus aureus [30] = assay: Antimicrobial activity against vancomycin resistant Staphylococcus aureus VRS-7 expressing SCCmec element by microdilution method in presence of 50 mg/L calcium; assay type: functional; method in brief: as §3

`CCCCCCCCCC(=O)N[C@@H](Cc1c[nH]c2ccccc12)C(=O)N[C@H](CC(N)=O)C(=O)N[C@@H](CC(=O)O)C(=O)N[C@@H]1C(=O)NCC(=O)N[C@@H](CCCN)C(=O)N[C@@H](CC(=O)O)C(=O)N[C@H](C)C(=O)N[C@@H](CC(=O)O)C(=O)NCC(=O)N[C@H](CO)C(=O)N[C@@H]([C@H](C)CC(=O)O)C(=O)N[C@@H](CC(=O)c2ccccc2N)C(=O)O[C@@H]1C` was tested, and the MBC (Staphylococcus aureus [1]) was 4 µg/mL, the MBC50 (Staphylococcus aureus [1]) was 8 µg/mL and the MBC (Staphylococcus aureus [1]; Staphylococcus aureus, read-out: MBC) was 5.94 µg/mL. For the same molecule, the MIC (Staphylococcus aureus [2]) was 0.5 µg/mL, the MIC (Staphylococcus aureus [3]) was 2 µg/mL and the MIC50 (Staphylococcus aureus [4]) was 2 µg/mL. The MIC90 (Staphylococcus aureus [4]) was 4 µg/mL, the MIC (Staphylococcus aureus [5]) was 2 µg/mL and the MIC (Staphylococcus aureus [6]) was 4 µg/mL. The MIC (Staphylococcus aureus [7]) was 2 µg/mL, the MIC (Staphylococcus aureus [8]) was 4 µg/mL and the MIC50 (Staphylococcus aureus [8]) was 4 µg/mL. For the same molecule, the MIC (Staphylococcus aureus [9]) was 2 µg/mL, the MIC (Staphylococcus aureus [10]) was 0.5 µg/mL and the MIC (Staphylococcus aureus [11]) was 2 µg/mL. The MIC (Staphylococcus aureus [12]) was 4 µg/mL, the MIC (Staphylococcus aureus [13]) was 1 µg/mL and the Activity (Staphylococcus aureus [14]) was 0%. It also gave an MBC50 (Staphylococcus aureus [15]) of 1 µg/mL, an MBC90 (Staphylococcus aureus [15]) of 1 µg/mL and an MBC (Staphylococcus aureus [15]; Staphylococcus aureus) of 0.5 µg/mL. The MIC (Staphylococcus aureus [16]) was 1 µg/mL, the MBC50 (Staphylococcus aureus [17]) was 0.5 µg/mL and the MBC90 (Staphylococcus aureus [17]) was 1 µg/mL. The MBC (Staphylococcus aureus [17]; Staphylococcus aureus) was 0.25 µg/mL, the MIC (Staphylococcus aureus [18]) was 0.5 µg/mL and the MIC (Staphylococcus aureus [19]) was 4 µg/mL. The MIC (Staphylococcus aureus [20]) was 0.5 µg/mL, the MIC (Staphylococcus aureus [21]) was 2 µg/mL and the Activity (Staphylococcus aureus [22]) was 100%. For the same molecule, the MIC (Staphylococcus aureus [23]) was 4 µg/mL, the MIC (Staphylococcus aureus [24]) was 1 µg/mL and the MIC50 (Staphylococcus aureus [25]) was 0.5 µg/mL. For the same molecule, the MIC90 (Staphylococcus aureus [25]) was 1 µg/mL, the MIC (Staphylococcus aureus [26]) was 1 µg/mL and the MIC (Staphylococcus aureus [27]) was 0.5 µg/mL. It also gave an Activity (Staphylococcus aureus [28]) of 100%, an MIC (Staphylococcus aureus [29]) of 4 µg/mL and an MIC (Staphylococcus aureus [30]) of 1 µg/mL.
